# Assay results of several laboratories.
# Each line is one published result; the experiments were not run side by side.
# Observed: cell growth or viability
Structure (SMILES),cell line,test,conditions,measurement,value
Cn1cc(C(c2ccc(/C=C/C(=O)O)s2)c2cn(C)c3ccccc23)c2ccccc21,KG-1,,"20 µM, 48 h",inhibition,7%
COc1ccccc1S(=O)(=O)Nc1ccc2c(c1)CN(C)C(=O)N2,PL-21,ATP luminescence,,GI50,10 µM
CC(C)n1cc(C(c2ccc(/C=C/C(=O)O)s2)c2cn(C(C)C)c3ccccc23)c2ccccc21,KG-1,,"5 µM, 48 h",inhibition,12%
COc1cc(-c2ccc(-c3ccc(C(=N)N)nc3)s2)cc(OC)c1OC,Malme-3M,SRB,,GI50,1.53 µM
C/C(=N\NC(=O)c1cccc(S(=O)(=O)N2CCN(C)CC2)c1)c1cc(Cl)ccc1O,MOLM-13,resazurin,96 h,EC50,0.285 µM
CCn1c2ccccc2c2cc(C3CC(c4cc5cccc(OC)c5oc4=O)=NN3c3cccc(Cl)c3)ccc21 (centres unmarked),NRK-52E,MTT,24 h,IC50,24.2 µM
COc1cccc(Oc2ccccc2NC(=O)CNC(=O)c2cccc3ccccc23)c1,Malme-3M,SRB,48 h,GI50,17 µM
CCn1c2ccccc2c2cc(C3CC(c4cc5cccc(OC)c5oc4=O)=NN3C(N)=O)ccc21 (centres unmarked),NRK-52E,MTT,24 h,IC50,40.3 µM
CN1CCN(C(=O)[C@H](CCCN[C@@H]2C[C@H]2c2ccc(F)cc2)NC(=O)c2ccc(-n3ccnn3)cc2)CC1,MOLM-13,resazurin,96 h,EC50,0.00538 µM
Cn1cc(C(c2ccc(C(=O)O)cc2)c2cn(C)c3ccccc23)c2ccccc21,KG-1,,"20 µM, 48 h",inhibition,25%
COc1ccc(-c2ccc(-c3ccc(C(=N)N)nc3)s2)cc1Cl,Malme-3M,SRB,,GI50,1.78 µM
